{
  "source": "ChEMBL document CHEMBL1145403",
  "about": "“Structure-based design of flavonoid compounds as a new class of small-molecule inhibitors of the anti-apoptotic Bcl-2 proteins” (J Med Chem, 2007)",
  "key": {"[1]": {"target": "Apoptosis regulator Bcl-2 (Homo sapiens, UniProt P10415)", "sequence (P10415 whole entry)": "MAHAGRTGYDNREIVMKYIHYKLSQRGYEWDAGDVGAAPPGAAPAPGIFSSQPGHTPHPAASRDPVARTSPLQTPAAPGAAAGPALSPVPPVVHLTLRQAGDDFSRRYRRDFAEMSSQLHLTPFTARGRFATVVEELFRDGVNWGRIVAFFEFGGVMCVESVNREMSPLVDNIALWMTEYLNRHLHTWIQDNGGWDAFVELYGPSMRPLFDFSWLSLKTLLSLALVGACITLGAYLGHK", "assay": "Displacement of FAM-Bim peptide from human Bcl2 by fluorescence polarization assay"}, "[2]": {"target": "Induced myeloid leukemia cell differentiation protein Mcl-1 (Homo sapiens, UniProt Q07820)", "sequence (Q07820 whole entry)": "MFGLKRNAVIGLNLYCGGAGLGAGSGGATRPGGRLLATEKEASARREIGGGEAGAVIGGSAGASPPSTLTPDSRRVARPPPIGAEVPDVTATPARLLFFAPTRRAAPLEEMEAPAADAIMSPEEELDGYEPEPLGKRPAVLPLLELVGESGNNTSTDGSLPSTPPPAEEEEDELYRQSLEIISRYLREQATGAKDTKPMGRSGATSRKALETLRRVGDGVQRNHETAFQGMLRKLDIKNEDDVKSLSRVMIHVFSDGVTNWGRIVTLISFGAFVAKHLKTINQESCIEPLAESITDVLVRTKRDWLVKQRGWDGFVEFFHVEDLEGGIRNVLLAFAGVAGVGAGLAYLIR", "assay": "Displacement of FAM-Bim peptide from human Mcl1 by fluorescence polarization assay", "how_it_was_run": "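Compound added from DMSO, 4 h incubation, polarization at ex 485/em 530 nm. IC50 by nonlinear least-squares fit; Ki from the FP equation.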"}, "[3]": {"system": "MDA-MB-231", "assay": "Growth inhibition of human MDA-MB-231 cells after 4 days by WST-based assay", "format": "functional, cell-based", "conditions": "MDA-MB-231, 96 h", "how_it_was_run": "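Cells seeded at 3-4 × 10^3/well together with graded compound concentrations and cultured 4 days. WST-8 added at 10% final, then 2-3 h at 37°C. Absorbance read at 450 nm. IC50 = 50% growth inhibition relative to untreated cells.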"}, "[4]": {"system": "MDA-MB-231", "assay": "Induction of apoptosis in human MDA-MB-231 cells at 1 uM after 3 days by Annexin V/propidium iodide staining"}, "[5]": {"system": "MDA-MB-231", "assay": "Induction of apoptosis in human MDA-MB-231 cells after 3 days by Annexin V/propidium iodide staining-based flow cytometry"}, "[6]": {"system": "MDA-MB-231", "assay": "Induction of apoptosis in human MDA-MB-231 cells at 0.5 uM after 3 days by Annexin V/propidium iodide staining-based flow cytometry"}},
  "note": "Calls of active or inactive are those of the source. The rule behind the calls is not given here.",
  "data": [
    {"smiles": "Cc1oc2c(CC(C)C)c(O)c(O)c(O)c2c(=O)c1-c1ccccc1", "values": [
      {"measurement": "Ki", "setting": "[1]", "result": 340, "unit": "nM"},
      {"measurement": "Ki", "setting": "[2]", "result": 400, "unit": "nM"},
      {"measurement": "IC50", "setting": "[3]", "result": 5300, "unit": "nM"}
    ]},
    {"smiles": "Cc1cc2c(C(C)C)c(O)c(O)c(C=O)c2c(O)c1-c1c(C)cc2c(C(C)C)c(O)c(O)c(C=O)c2c1O", "note": "[GOSSYPOL]", "values": [
      {"measurement": "Ki", "setting": "[2]", "result": 280, "unit": "nM"},
      {"measurement": "IC50", "setting": "[3]", "result": 1900, "unit": "nM"}
    ]},
    {"smiles": "Cc1cc(=O)c2c(O)c(O)c(O)c(CC(C)C)c2o1", "values": [
      {"measurement": "Ki", "setting": "[1]", "result": 730, "unit": "nM"},
      {"measurement": "Ki", "setting": "[2]", "result": 1690, "unit": "nM"},
      {"measurement": "IC50", "setting": "[3]", "result": 30000, "unit": "nM"}
    ]},
    {"smiles": "Cc1oc2c(CC(C)C)c(O)c(O)c(O)c2c(=O)c1-c1ccc(-c2c(C)oc3c(CC(C)C)c(O)c(O)c(O)c3c2=O)cc1", "values": [
      {"measurement": "Ki", "setting": "[1]", "result": 17, "unit": "nM"},
      {"measurement": "Ki", "setting": "[2]", "result": 18, "unit": "nM"},
      {"measurement": "IC50", "setting": "[3]", "result": 110, "unit": "nM"},
      {"measurement": "Activity", "setting": "[4]", "result": 64.4, "unit": "%"},
      {"measurement": "Activity", "setting": "[5]", "result": "Dose-dependent effect"},
      {"measurement": "Activity", "setting": "[6]", "result": 24.5, "unit": "%"}
    ]},
    {"smiles": "COc1c(OC)c(OC)c2c(=O)c(-c3ccc(-c4c(C)oc5c(CC(C)C)c(OC)c(OC)c(OC)c5c4=O)cc3)c(C)oc2c1CC(C)C", "values": [
      {"measurement": "Activity", "setting": "[1]", "result": "inactive"},
      {"measurement": "Activity", "setting": "[2]", "result": "inactive"},
      {"measurement": "IC50", "setting": "[3]", "result": "> 100000", "unit": "nM"}
    ]}
  ]
}
